Here are results for seven compounds from publication PMC6318120 (Cellular and molecular life sciences : CMLS, 2017).

In one experiment the test system is Cx43-hemichannels. To be noted: cited from earlier work; for effect on Cx43-hemichannel inhibition by high [Ca2+]i: 1 μM [Ca2+]i.
The subject of experiment [1] is Cx43-hemichannels in primary bovine corneal endothelial cells (BCECs). To be noted: cited from earlier work.
The test system of another experiment is Cx43 gap junctions. To be noted: cited from earlier work.
For experiment [2], the system named is Cx43-hemichannels in HeLa cells overexpressing Cx43. Put plainly: Whole-cell patch clamp recording of unitary Cx43-hemichannel currents. To be noted: peptide 100 μM via patch pipette. The experiment is classed as cell-based, human. For orientation: Patch clamp records ionic current or voltage across a cell membrane.
The subject of experiment [3] is native HeLa cells, which lack endogenous Cx43 expression. Put plainly: Whole-cell patch clamp recording in native HeLa cells. The experiment is classed as cell-based, human. The note with it: peptide 100 μM; voltage steps -30 to +60 mV; Supplementary Fig. 1. Summed up: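 Whole-cell patch clamp was done on untransfected HeLa cells. The CsCl/EGTA/TEA pipette solution (pH 7.2) was set to 1 µM free Ca2+ and delivered test peptide (100 µM). Steps ran from −30 to +60 mV for 30 s, acquired at 4 kHz and filtered at 1 kHz.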

The subject of another experiment is Cx43^M242 hemichannels. Put plainly: ATP release from HeLa cells transiently expressing CT-truncated Cx43^M242. The format is cell-based, human. To be noted: peptide 100 μM; Fig. 6b. The gist of the method:
(§1)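 HeLa cells were transiently transfected with the truncated Cx43 construct; empty-vector-transfected cells gave background release. Cells were triggered with 2 µM A23187 while exposed to vehicle or TAT-linked test peptides (100 µM). Extracellular ATP was measured by luciferin–luciferase and normalised to baseline from separate cultures in standard HBSS-HEPES. At least four independent measurements.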

Experiment [4] relates to Cx43^ΔGap19M242-based hemichannels. Put plainly: ATP release from HeLa cells transiently expressing Cx43^ΔGap19M242. The format is cell-based, human. The note with it: peptide 100 μM; 2 μM A23187; n = 4; Fig. 7a. Summed up:
as §1

On to “YGRKKRRORRRDGANVDMHLKQTFTKKFKYGTFFHGK [TAT-L2]”, for which the “effect on opening of Cx43-hemichannels” value in the experiment on Cx43-hemichannels is “inhibited the opening of Cx43-hemichannels”. Further, the “effect of TAT-L2 pre-treatment on the active area in BCECs” value in experiment [1] (pre-treatment of BCECs) is “severely reduced”. In addition, the “effect on Cx43 gap junctions” value in the experiment on Cx43 gap junctions is on record as “but not Cx43 gap junctions”.
As for thrombin, the “effect of thrombin pre-treatment on the active area in BCECs” value in experiment [1] (pre-treatment of BCECs) is recorded as “strongly reduced”.
Regarding SPTAPLSPMSPPG [SH3], in experiment [2] (current traces integrated over time, Fig. 4j), the “membrane charge transfer (Qm) summary at 1 μM [Ca2+]i” value is “remove hemichannel inhibition”. In addition, the “effect on hemichannel opening activity at 50 nM [Ca2+]i” value in experiment [2] (voltage steps -30 to +60 mV, 30 s, Fig. 4b, c) is “did not affect”. Moreover, in experiment [2] (voltage steps -30 to +60 mV, 30 s, Fig. 4g-i), the “effect on inhibition of Cx43-hemichannel currents by 1 μM [Ca2+]i” value was “completely prevented the inhibition”. In addition, in experiment [3], the “unitary current activity in native HeLa cells at 1 μM [Ca2+]i” value is “did not elicit any changes”.
Turning to “Gap19: nine amino acid sequence of L2, selective Cx43-hemichannel inhibitor (KQIEIKKFK; UniProt P17302 128-136, looked up, fragment)”, the “effect on opening of Cx43-hemichannels” value with Cx43-hemichannels is reported as “inhibit the opening of Cx43-hemichannels”. In addition, in the experiment on Cx43 gap junctions, the “effect on Cx43 gap junctions” value is on record as “not affecting Cx43 gap junctions”.
As for YGRKKRRQRRRSRPRPDDLFI [TAT-CT9], the “effect on Cx43-hemichannel inhibition by high [Ca2+]i” value with Cx43-hemichannels was “prevented the Cx43-hemichannel inhibition by high [Ca^2+]i”. In the experiment with Cx43-hemichannels (cell-permeant synthetic peptide), the “restoration of the activity of Cx43^M239-based hemichannels” value is “can be restored”. Further, the “restoration of ATP release of Cx43^M242 hemichannels in response to 2 μM A23187” value in the experiment on Cx43^M242 hemichannels is recorded as “can restore the activity”. In addition, in experiment [1] (thrombin-treated BCECs), the “restoration of the thrombin-reduced active area in BCECs” value is “could restore the thrombin-reduced active area”.
Consider YGRKKRRQRRRSSPTAPLSPMSPPG [TAT-SH3], for which the “restoration of ATP release through Cx43^ΔGap19M242-based hemichannels” value in experiment [4] was “could not be restored”. In addition, in the experiment with Cx43^M242 hemichannels, the “restoration of ATP release of Cx43^M242 hemichannels in response to 2 μM A23187” value was “restored the ATP release properties”.
As to `Cc1ccc2c(c1)C(=O)C1(O)CCN(c3ccccc3)C1=N2` (single isomer, unassigned; (-)) [(−)-blebbistatin], the “effect on Cx43-hemichannel inhibition by high [Ca2+]i” value with Cx43-hemichannels was “prevented the Cx43-hemichannel inhibition by high [Ca^2+]i”. The “effect on thrombin-induced inhibition of Cx43-hemichannels in BCECs” value in experiment [1] (thrombin-treated BCECs) is reported as “could be alleviated”.
